Measurements published in ChEMBL document CHEMBL1125485, “Inhibitors of blood platelet cAMP phosphodiesterase. 2. Structure-activity relationships associated with 1,3-dihydro-2H-imidazo[4,5-b]quinolin-2-ones substituted with functionalized side chains” (J Med Chem, 1992).

How the values were obtained:
Canis familiaris [1] = experiment: Inhibition of coronary artery occlusion (mean area under flow time curve) in anesthetized dog at 0.03 mg/kg; format: functional; details: Canis lupus familiaris
Method in brief: (§1)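 Modified Folts-type coronary stenosis-occlusion model of large-vessel thrombosis; read-out mean area under flow-time curve (% seconds) compared with vehicle-treated animals, as percent inhibition of thrombus formation. Five animals.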

Phosphodiesterase 3 [2] = molecular target: T1, Phosphodiesterase 3 (Homo sapiens, UniProt Q14432+Q13370); experiment: Inhibition of human platelet PDE by inhibiting cyclic Adenosine monophosphate (cAMP) hydrolysis
Oryctolagus cuniculus [3] = species on record: Oryctolagus cuniculus; experiment: Inhibition of platelet aggregation using collagen as activating agent in rabbit platelet rich plasma (PRP); format: functional
Method in brief: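 Rabbit platelet-rich plasma, aggregation triggered by ADP or collagen after 3 min preincubation of PRP with drug. Single or duplicate determinations, reference agent included.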

Canis familiaris [4] = experiment: Inhibition of coronary artery occlusion (mean area under flow time curve) in anesthetized dog at 0.01 mg/kg; format: functional; details: Canis lupus familiaris; method in brief: as §1
[5] = molecular target: cGMP-dependent 3',5'-cyclic phosphodiesterase (Homo sapiens, UniProt O00408); experiment: Inhibition of human platelet PDE by inhibiting cyclic Guanosine monophosphate (cGMP) hydrolysis
Chain of cGMP-dependent 3',5'-cyclic phosphodiesterase (O00408 whole entry): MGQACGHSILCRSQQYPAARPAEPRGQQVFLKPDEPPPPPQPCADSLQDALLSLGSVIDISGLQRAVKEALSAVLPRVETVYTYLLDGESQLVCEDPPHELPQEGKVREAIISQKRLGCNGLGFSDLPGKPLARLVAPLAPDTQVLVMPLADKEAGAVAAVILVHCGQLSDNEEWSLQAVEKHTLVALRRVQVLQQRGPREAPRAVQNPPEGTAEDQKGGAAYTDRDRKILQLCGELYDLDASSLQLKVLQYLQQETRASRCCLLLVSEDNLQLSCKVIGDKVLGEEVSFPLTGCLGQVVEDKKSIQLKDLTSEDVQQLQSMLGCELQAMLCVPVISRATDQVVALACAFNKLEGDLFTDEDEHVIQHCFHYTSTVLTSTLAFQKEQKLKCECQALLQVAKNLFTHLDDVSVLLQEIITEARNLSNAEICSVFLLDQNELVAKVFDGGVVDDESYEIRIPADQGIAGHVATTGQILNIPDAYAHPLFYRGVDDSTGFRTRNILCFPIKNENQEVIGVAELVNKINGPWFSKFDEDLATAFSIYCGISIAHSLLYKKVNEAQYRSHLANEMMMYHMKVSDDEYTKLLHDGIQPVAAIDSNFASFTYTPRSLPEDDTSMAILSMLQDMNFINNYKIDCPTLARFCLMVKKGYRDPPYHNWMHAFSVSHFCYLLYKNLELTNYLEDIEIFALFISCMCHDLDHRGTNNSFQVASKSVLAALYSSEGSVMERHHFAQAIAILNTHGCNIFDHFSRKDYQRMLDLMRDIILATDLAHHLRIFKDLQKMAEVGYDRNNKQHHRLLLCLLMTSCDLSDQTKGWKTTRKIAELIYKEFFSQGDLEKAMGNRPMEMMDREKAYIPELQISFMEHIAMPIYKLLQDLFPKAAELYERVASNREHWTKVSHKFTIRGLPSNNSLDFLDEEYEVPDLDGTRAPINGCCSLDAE

Oryctolagus cuniculus [6] = experiment: Inhibition of thrombus formation (mean thrombus area) in conscious rabbits at 1.0 mg/kg; format: functional; details: values are per cent of control
Method in brief: (§2)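 Conscious rabbit ear biolaser model: ruby laser induces microvascular thrombi. Predose mean thrombus area from 10 vessels, then compound given orally as suspension in H2O/Tween 20 and 10 trials repeated 2 h later in the same rabbit; percent inhibition versus predose. At least three rabbits.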

Oryctolagus cuniculus [7] = experiment: Inhibition of thrombus formation (mean thrombus area) in conscious rabbits at 3.0 mg/kg; format: functional; details: values are per cent of control; method in brief: as §2
Canis familiaris [8] = experiment: Inhibition of coronary artery occlusion (mean area under flow time curve) in anesthetized dog at 0.1 mg/kg; format: functional; details: Canis lupus familiaris; method in brief: as §1
Oryctolagus cuniculus [9] = experiment: Inhibition of thrombus formation (mean thrombus area) in conscious rabbits at 0.3 mg/kg; format: functional; details: values are per cent of control; method in brief: as §2
Mustela putorius furo [10] = experiment: Change in right ventricular contractile force (RCVF) in anesthetized ferrets by intraduodenal dose at 0.3 mg/kg; format: functional; details: Heart right ventricle, dose 3 mg/kg, in the assay text read “3 mg/kg” for “0.3 mg/kg”
Method in brief: (§3)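 Anesthetized ferrets dosed intraduodenally; heart rate, mean arterial blood pressure and right ventricular contractile force monitored as dose-dependent changes, reported as maximum change (%). Averages from at least three separate experiments.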

Mustela putorius furo [11] = experiment: Change in heart rate (HR)in anesthetized ferrets by intraduodenal dose at 0.3 mg/kg; format: functional; details: dose 3 mg/kg, in the assay text read “3 mg/kg” for “0.3 mg/kg”; method in brief: as §3
Mustela putorius furo [12] = experiment: Change in mean arterial blood pressure (MABP) in anesthetized ferrets by intraduodenal dose at 0.3 mg/kg; format: functional, Artery; details: dose 3 mg/kg, in the assay text read “3 mg/kg” for “0.3 mg/kg”; method in brief: as §3
Mustela putorius furo [13] = experiment: Change in right ventricular contractile force (RCVF) in anesthetized ferrets by intraduodenal dose at 10 mg/kg; details: Heart right ventricle
Mustela putorius furo [14] = experiment: Change in heart rate (HR)in anesthetized ferrets by intraduodenal dose at 10 mg/kg
Mustela putorius furo [15] = experiment: Change in mean arterial blood pressure (MABP) in anesthetized ferrets by intraduodenal dose at 3 mg/kg; format: functional, Artery; details: dose 10 mg/kg, in the assay text read “10 mg/kg” for “3 mg/kg”; method in brief: as §3
Oryctolagus cuniculus [16] = species on record: Oryctolagus cuniculus; experiment: Inhibition of ADP-induced platelet aggregation in rabbit platelet rich plasma (PRP); format: functional
Method in brief: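 Rabbit platelet-rich plasma, aggregation triggered by ADP or collagen after 3 min preincubation of PRP with drug. […] Single or duplicate determinations, reference agent included.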

Rattus norvegicus = species on record: Rattus norvegicus; experiment: Oral efficacy in rats using the ex vivo aggregatory protocol; format: functional
Method in brief: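 Rats given compound orally, then ADP-induced platelet aggregation measured ex vivo.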

Oryctolagus cuniculus [17] = experiment: Inhibition of thrombus formation (mean thrombus area) in conscious rabbits at 10.0 mg/kg; format: functional; details: values are per cent of control; method in brief: as §2
Canis familiaris [18] = experiment: Inhibition of coronary artery occlusion (mean area under flow time curve) in anesthetized dog at 0.3 mg/kg; format: functional; details: Canis lupus familiaris; method in brief: as §1
[19] = Inhibition of human platelet c-AMP phosphodiesterase hydrolysis of cAMP
Phosphodiesterase 3 [20] = molecular target: T1, Phosphodiesterase 3; experiment: Inhibition of human platelet PDE cAMP hydrolysis

With `COC(=O)CCCOc1ccc2nc3[nH]c(=O)[nH]c3cc2c1` the inhibition in vivo at 0.03 mg/kg (Canis familiaris [1]) was 109%, the IC50 (Phosphodiesterase 3 [2]) was 400 nM and the EC50 (Oryctolagus cuniculus [3]) was 20 nM. The inhibition in vivo at 0.01 mg/kg (Canis familiaris [4]) was 78%, the IC50 [5] was greater than 100000 nM and the response, % of control at 1 mg/kg (Oryctolagus cuniculus [6]) was 74%. For the same compound, the response, % of control at 3 mg/kg (Oryctolagus cuniculus [7]) was 78%, the inhibition in vivo at 0.1 mg/kg (Canis familiaris [8]) was 120% and the response, % of control at 0.3 mg/kg (Oryctolagus cuniculus [9]) was 145%.
In the case of `O=c1[nH]c2cc3cc(OCCCCS(=O)(=O)c4ccccc4)ccc3nc2[nH]1`, the RVCF (Mustela putorius furo [10]) is reported as 16%, the inhibition in vivo at 0.03 mg/kg (Canis familiaris [1]) is reported as 115% and the IC50 (Phosphodiesterase 3 [2]) is reported as 1 nM. For the same compound, the IC50 [5] was greater than 100000 nM, the HR (Mustela putorius furo [11]) was 13% and the MABP (Mustela putorius furo [12]) was -9%. It also gave an RVCF (Mustela putorius furo [13]) of 39%, an HR (Mustela putorius furo [14]) of 31% and a response, % of control at 1 mg/kg (Oryctolagus cuniculus [6]) of 74%. The response, % of control at 3 mg/kg (Oryctolagus cuniculus [7]) was 62%, the response, % of control at 0.3 mg/kg (Oryctolagus cuniculus [9]) was 137% and the MABP (Mustela putorius furo [15]) was -11%.
Compound `CN(C)C(=O)CCCOc1ccc2[nH]c3nc(O)nc-3cc2c1` has an IC50 (Phosphodiesterase 3 [2]) of 40 nM, an EC50 (Oryctolagus cuniculus [16]) of 4770 nM and an EC50 (Oryctolagus cuniculus [3]) of 950 nM. The ED50 (Rattus norvegicus) was greater than 10 mg/kg.
`O=C1CN2Cc3c(ccc(Cl)c3Cl)N=C2N1` [ANAGRELIDE] gave an inhibition in vivo at 0.03 mg/kg (Canis familiaris [1]) of 72%, a response, % of control at 1 mg/kg (Oryctolagus cuniculus [6]) of 98% and a response, % of control at 3 mg/kg (Oryctolagus cuniculus [7]) of 68%. The response, % of control at 10 mg/kg (Oryctolagus cuniculus [17]) was 49%, the inhibition in vivo at 0.1 mg/kg (Canis familiaris [8]) was 106% and the inhibition in vivo at 0.3 mg/kg (Canis familiaris [18]) was 117%.
`COC(=O)/C=C/C=C/c1ccc2[nH]c3nc(O)nc-3cc2c1` gave an EC50 (Oryctolagus cuniculus [3]) of 670 nM, an IC50 [19] of 90 nM and an ED50 (Rattus norvegicus) of 10 mg/kg.
With `CCOC(=O)/C=C/c1ccc2[nH]c3nc(O)nc-3cc2c1` the EC50 (Oryctolagus cuniculus [3]) was 280 nM and the IC50 [19] was 1000 nM.
With `O=C(O)CCCOc1ccc2[nH]c3nc(O)nc-3cc2c1` the inhibition in vivo at 0.03 mg/kg (Canis familiaris [1]) was 115%, the inhibition in vivo at 0.01 mg/kg (Canis familiaris [4]) was 89% and the IC50 [5] was 30000 nM. For the same compound, the response, % of control at 1 mg/kg (Oryctolagus cuniculus [6]) was 70%, the response, % of control at 3 mg/kg (Oryctolagus cuniculus [7]) was 65% and the inhibition in vivo at 0.1 mg/kg (Canis familiaris [8]) was 111%. For the same compound, the response, % of control at 0.3 mg/kg (Oryctolagus cuniculus [9]) was 144%.
In the case of `CN(C(=O)CCCOc1ccc2nc3[nH]c(=O)[nH]c3cc2c1)C1CCCCC1`, the inhibition in vivo at 0.03 mg/kg (Canis familiaris [1]) is reported as 115%, the IC50 (Phosphodiesterase 3 [2]) is reported as 2 nM and the EC50 (Oryctolagus cuniculus [3]) is reported as 2 nM. It also gave an IC50 [5] of 6000 nM, a response, % of control at 1 mg/kg (Oryctolagus cuniculus [6]) of 65% and a response, % of control at 0.3 mg/kg (Oryctolagus cuniculus [9]) of 97%. It also gave an inhibition in vivo at 0.3 mg/kg (Canis familiaris [18]) greater than 120% and an ED50 (Rattus norvegicus) of 2.9 mg/kg.
`Cn1c(O)nc2nc3ccc(OCCCC(=O)NC4CCCCC4)cc3cc21` showed an EC50 (Oryctolagus cuniculus [3]) of 20 nM, an IC50 [5] greater than 100000 nM and an IC50 (Phosphodiesterase 3 [20]) of 700 nM.
